Data set [1] deals with MT-2 human T-cells. The experiment in a line: Cytotoxicity: inhibition of MT-2 cell growth, MTT. It counts as cell-based. Particulars: MT-2 cells. The method in brief: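 Run alongside the HIV-1 IIIB protection assay in MT-2 human T-cells, with the MTT colorimetric method as read-out. CC50 is the concentration that inhibits MT-2 cell growth by 50%, obtained at the same time as the EC50 for protection of infected cells.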

The test system of data set [2] is IIIB strain of HIV-1. Type of data set: cell-based. Particulars: HIV-1 IIIB, MT-2 cells.

Molecules are shown by their SMILES.

With `COc1nc(Nc2ccc(C#N)c(OCC=C(C)C)c2)nc(OCCOc2nc(Nc3ccc(C#N)c(OCC=C(C)C)c3)nc(OC)n2)n1` [Compound 6a], the “cytotoxicity” value in data set [1] was 20 to 40 µM.
The same measure, in the same setting: to `COc1nc(Nc2ccc(C#N)c(OCC=C(C)C)c2)nc(OCCCOc2nc(Nc3ccc(C#N)c(OCC=C(C)C)c3)nc(OC)n2)n1` [Compound 6b] belongs 20 to 40 µM.
With `COc1nc(NCCNc2nc(Nc3ccc(C#N)c(OCC=C(C)C)c3)nc(OC)n2)nc(Nc2ccc(C#N)c(OCC=C(C)C)c2)n1` [Compound 6e], the “anti-viral activity below CC50 level” value in data set [2] was “did not show anti-viral activity below their CC50 levels”.
`COc1nc(NCCCNc2nc(Nc3ccc(C#N)c(OCC=C(C)C)c3)nc(OC)n2)nc(Nc2ccc(C#N)c(OCC=C(C)C)c2)n1` [Compound 6f]: the “anti-viral activity below CC50 level” value in data set [2] is reported as “did not show anti-viral activity below their CC50 levels”.

(Values after paper PMC3278212 (Bioorganic & medicinal chemistry letters, 2012).)
